Laboratory results taken from paper PMC3880617 (Journal of medicinal chemistry, 2013).

Columns and labels:
[1] = test system: plasmid (pBR322) DNA; assay: Electrophoresis mobility shift assay with plasmid DNA; format: binding; details: metal/DNAbp ratios 0.25-2.0; 37 °C, 20 h
Summary of the method: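 Supercoiled pBR322 (20 μg/mL) in 5 mM Tris/HCl, 50 mM NaClO4, pH 7.39, incubated with test compound at […] metal complex:DNAbp ratios for 20 h at 37 °C in the dark. Untreated DNA and cisplatin-DNA were the controls. Samples were run on 1% agarose in TAE for 1.5 h at 80 V and stained with GelRed for 30 min. Read-out: ratio at which the two plasmid forms coalesce.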

[2] = test system: human breast cancer cell line MCF7; details: read-out: IC50 MCF7; cisplatin dissolved in H2O; ref [18]; cited from earlier work
[3] = test system: A2780cisR (cisplatin resistant variant of A2780); details: read-out: IC50 A2780cisR; cisplatin dissolved in H2O; ref [18]; cited from earlier work
[4] = test system: human ovarian cancer A2780 cell line; details: read-out: IC50 A2780; cisplatin dissolved in H2O; ref [18]; cited from earlier work
[5] = test system: non-tumorigenic human embryonic kidney cells HEK293T; details: read-out: IC50 HEK-293T; cisplatin dissolved in H2O; ref [18]; cited from earlier work
[6] = Stability in solution by 31P{1H} NMR in deuterated solvents; format: physicochemical

In the case of `N.N.[Cl][Pt][Cl]` [cisplatin], the “effect on electrophoretic mobility of pBR322 plasmid forms” value [1] is given as “decrease in mobility of the CCC form and an increase in mobility of the OC form”, the IC50 [2] is given as 20 ± 3 µM and the IC50 [3] is given as 35 ± 7 µM. For the same compound, the IC50 [4] was 1.9 ± 0.6 µM and the IC50 [5] was 11 ± 2.9 µM.
For “[{Cp-P(Ph2)=NH-Ph}2Fe](AuCl4)2 [compound 4]”, the “half-life in d6-DMSO solution” value [6] was “weeks”.
